{
  "source": "ChEMBL document CHEMBL1157145",
  "about": "“Cytotoxic activity of proflavine diureas: synthesis, antitumor, evaluation and DNA binding properties of 1',1''-(acridin-3,6-diyl)-3',3''-dialkyldiureas” (Bioorg Med Chem, 2008)",
  "key": {"HCT-116 [1]": {"tested_on": "HCT-116", "assay": "Cell cycle arrest in human HCT116 cells assessed as accumulation at G2/M phase at 5.10 uM after 24 hrs", "assay_type": "functional", "summary_of_the_method": "(§1)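 Cells seeded at 8 · 10^5 per 60 mm dish, allowed to settle 24 h (37 °C, 5% CO2), then exposed to the drug for 24 or 48 h. Adherent plus floating cells (5 · 10^5) were fixed in cold 70% ethanol at −20 °C overnight, treated with RNase A (100 µg/mL) and stained with propidium iodide (20 µg/mL) in Vindelov's solution for 30 min at RT. Flow cytometry used 488 nm excitation, FL-2 at 585 ± 21 nm, and histograms were modelled for G0/G1, S and G2/M fractions.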"}, "HCT-116 [2]": {"tested_on": "HCT-116", "assay": "Cell cycle arrest in human HCT116 cells assessed as accumulation at G2/M phase at 5.10 uM after 48 hrs", "assay_type": "functional", "summary_of_the_method": "as §1"}, "HCT-116 [3]": {"tested_on": "HCT-116", "assay": "Induction of DNA fragmentation in human HCT116 cells after 48 hrs", "assay_type": "functional, cell-based", "summary_of_the_method": "(§2)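 HCT-116 cells were treated for 24 or 48 h. Adherent and floating cells (5 × 10^5) were pooled, fixed in cold 70% ethanol and held overnight at −20 °C. Samples were treated with RNase A (100 µg/mL) and stained with propidium iodide (20 µg/mL) in Vindelov's solution for 30 min at RT. Flow cytometry used 488 nm excitation with emission at 585 nm. Subdiploid (subG0/G1) particles were scored on a logarithmic scale, with debris gated out on FSC × SSC.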"}, "DNA [4]": {"tested_on": "DNA", "assay": "Binding affinity to calf thymus DNA at 4 uM by fluorescence spectrophotometric titration", "assay_type": "nucleic-acid assay", "conditions": "Bos taurus", "summary_of_the_method": "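ctDNA sonicated in TE buffer, concentration taken from A260 and given in base pairs. Compound (4 µM) in 0.01 M Tris, pH 7.4, 25 °C titrated with ctDNA (0–55 µM bp) until spectra stopped changing. Excitation 424 nm, slit widths 10 nm; binding constant derived from the change in emission.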"}, "DNA [5]": {"tested_on": "DNA", "assay": "Binding affinity to calf thymus DNA at 50 uM by circular dichroism spectrophotometric titration", "assay_type": "nucleic-acid assay", "conditions": "Bos taurus"}, "HeLa [6]": {"tested_on": "HeLa", "assay": "Cytotoxicity against human HeLa cells after 48 hrs by MTT assay", "assay_type": "functional, cell-based"}, "HeLa [7]": {"tested_on": "HeLa", "assay": "Cytotoxicity against human HeLa cells after 72 hrs by MTT assay", "assay_type": "functional, cell-based"}, "HCT-116 [8]": {"tested_on": "HCT-116", "assay": "Cytotoxicity against human HCT116 cells after 48 hrs by MTT assay", "assay_type": "functional, cell-based", "conditions": "HCT-116, 48 h"}, "HCT-116 [9]": {"tested_on": "HCT-116", "assay": "Cytotoxicity against human HCT116 cells after 72 hrs by MTT assay", "assay_type": "functional, cell-based", "conditions": "Homo sapiens, HCT-116, 72 h"}, "HeLa [10]": {"tested_on": "HeLa", "assay": "Antiproliferative activity against human HeLa cells assessed as increase of floating cells in total cell population at 7.80 uM after 24 hrs", "assay_type": "functional", "summary_of_the_method": "(§3)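 Cells seeded (8 · 10^5 per 60 mm dish), allowed to settle 24 h at 37 °C, 5% CO2, then treated with a single concentration for 24 or 48 h. Adherent and floating cells counted by Coulter counter. Total cell number given as % of untreated control; floating cells as % of total cell number.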"}, "HeLa [11]": {"tested_on": "HeLa", "assay": "Antiproliferative activity against human HeLa cells assessed as decrease in total cell population at 7.80 uM after 24 hrs", "assay_type": "functional", "design": "scale not given: the % may be the effect or the level left", "summary_of_the_method": "as §3"}, "HeLa [12]": {"tested_on": "HeLa", "assay": "Antiproliferative activity against human HeLa cells assessed as increase of floating cells in total cell population at 7.80 uM after 48 hrs", "assay_type": "functional", "summary_of_the_method": "as §3"}, "HeLa [13]": {"tested_on": "HeLa", "assay": "Antiproliferative activity against human HeLa cells assessed as decrease in total cell population at 7.80 uM after 48 hrs", "assay_type": "functional", "design": "scale not given: the % may be the effect or the level left", "summary_of_the_method": "as §3"}, "HCT-116 [14]": {"tested_on": "HCT-116", "assay": "Antiproliferative activity against human HCT116 cells assessed as increase of floating cells in total cell population at 5.10 uM after 24 hrs", "assay_type": "functional", "summary_of_the_method": "as §3"}, "HCT-116 [15]": {"tested_on": "HCT-116", "assay": "Antiproliferative activity against human HCT116 cells assessed as decrease in total cell population at 5.10 uM after 24 hrs", "assay_type": "functional", "design": "scale not given: the % may be the effect or the level left", "summary_of_the_method": "as §3"}, "HCT-116 [16]": {"tested_on": "HCT-116", "assay": "Antiproliferative activity against human HCT116 cells assessed as increase of floating cells in total cell population at 5.10 uM after 48 hrs", "assay_type": "functional", "summary_of_the_method": "as §3"}, "HCT-116 [17]": {"tested_on": "HCT-116", "assay": "Antiproliferative activity against human HCT116 cells assessed as decrease in total cell population at 5.10 uM after 48 hrs", "assay_type": "functional", "design": "scale not given: the % may be the effect or the level left", "summary_of_the_method": "as §3"}, "HeLa [18]": {"tested_on": "HeLa", "assay": "Induction of apoptosis in human HeLa cells at 7.80 uM after 24 hrs", "assay_type": "functional", "summary_of_the_method": "(§4)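 After 24 or 48 h of drug exposure, all cells were collected, combining trypsinised adherent cells with floating cells from the medium. Cells (1 × 10^6) were fixed in cold 70% ethanol overnight at −20 °C and stained with DAPI (10 µg/mL) for 30 min in the dark at RT. Under fluorescence microscopy, 300 cells per sample were scored, with condensed or fragmented nuclei counted as apoptotic.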"}, "HeLa [19]": {"tested_on": "HeLa", "assay": "Induction of apoptosis in human HeLa cells at 7.80 uM after 48 hrs", "assay_type": "functional", "summary_of_the_method": "as §4"}, "HCT-116 [20]": {"tested_on": "HCT-116", "assay": "Induction of apoptosis in human HCT116 cells at 5.10 uM after 24 hrs", "assay_type": "functional", "summary_of_the_method": "as §4"}, "HCT-116 [21]": {"tested_on": "HCT-116", "assay": "Induction of apoptosis in human HCT116 cells at 5.10 uM after 48 hrs", "assay_type": "functional", "summary_of_the_method": "as §4"}, "HCT-116 [22]": {"tested_on": "HCT-116", "assay": "Induction of DNA fragmentation in human HCT116 cells after 24 hrs", "assay_type": "functional, cell-based", "summary_of_the_method": "as §2"}, "HeLa [23]": {"tested_on": "HeLa", "assay": "Cell cycle arrest in human HeLa cells assessed as accumulation at G0/G1 phase at 7.80 uM after 24 hrs", "assay_type": "functional", "summary_of_the_method": "as §1"}, "HeLa [24]": {"tested_on": "HeLa", "assay": "Cell cycle arrest in human HeLa cells assessed as accumulation at G0/G1 phase at 7.80 uM after 48 hrs", "assay_type": "functional", "summary_of_the_method": "as §1"}, "HCT-116 [25]": {"tested_on": "HCT-116", "assay": "Cell cycle arrest in human HCT116 cells assessed as accumulation at G0/G1 phase at 5.10 uM after 24 hrs", "assay_type": "functional", "summary_of_the_method": "(§5)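 Adherent plus floating cells (5 · 10^5) collected 24 or 48 h after treatment, fixed in cold 70% ethanol at −20 °C overnight, washed in PBS. RNase A (100 µg/mL) and propidium iodide (20 µg/mL) in Vindelov's solution, 30 min at RT. Flow cytometry with 488 nm excitation, emission 585 ± 21 nm; % cells per cycle phase from DNA content histograms.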"}, "HCT-116 [26]": {"tested_on": "HCT-116", "assay": "Cell cycle arrest in human HCT116 cells assessed as accumulation at G0/G1 phase at 5.10 uM after 48 hrs", "assay_type": "functional", "summary_of_the_method": "as §5"}, "HeLa [27]": {"tested_on": "HeLa", "assay": "Cell cycle arrest in human HeLa cells assessed as accumulation at S phase at 7.80 uM after 24 hrs", "assay_type": "functional", "summary_of_the_method": "as §1"}, "HeLa [28]": {"tested_on": "HeLa", "assay": "Cell cycle arrest in human HeLa cells assessed as accumulation at S phase at 7.80 uM after 48 hrs", "assay_type": "functional", "summary_of_the_method": "as §1"}, "HCT-116 [29]": {"tested_on": "HCT-116", "assay": "Cell cycle arrest in human HCT116 cells assessed as accumulation at S phase at 5.10 uM after 24 hrs", "assay_type": "functional", "summary_of_the_method": "as §1"}, "HCT-116 [30]": {"tested_on": "HCT-116", "assay": "Cell cycle arrest in human HCT116 cells assessed as accumulation at S phase at 5.10 uM after 48 hrs", "assay_type": "functional", "summary_of_the_method": "as §1"}, "HeLa [31]": {"tested_on": "HeLa", "assay": "Cell cycle arrest in human HeLa cells assessed as accumulation at G2/M phase at 7.80 uM after 24 hrs", "assay_type": "functional", "summary_of_the_method": "as §1"}, "HeLa [32]": {"tested_on": "HeLa", "assay": "Cell cycle arrest in human HeLa cells assessed as accumulation at G2/M phase at 7.80 uM after 48 hrs", "assay_type": "functional", "summary_of_the_method": "as §1"}},
  "note": "Active and inactive are the calls of the source. The rule behind the calls is not given here.",
  "data": [
    {"smiles": "CCCCCNC(=O)Nc1ccc2cc3ccc(NC(=O)NCCCCC)cc3nc2c1.Cl", "values": [
      {"measurement": "Activity", "setting": "HCT-116 [1]", "value": 44.05, "unit": "%"},
      {"measurement": "Activity", "setting": "HCT-116 [2]", "value": 37.04, "unit": "%"},
      {"measurement": "Activity", "setting": "HCT-116 [3]", "value": "Active"},
      {"measurement": "K", "setting": "DNA [4]", "value": 1.7, "unit": "×10⁵ /M"},
      {"measurement": "Activity", "setting": "DNA [5]", "value": "Active"},
      {"measurement": "IC50", "setting": "HeLa [6]", "value": 7.78, "unit": "µM"},
      {"measurement": "IC50", "setting": "HeLa [7]", "value": 13.3, "unit": "µM"},
      {"measurement": "IC50", "setting": "HCT-116 [8]", "value": 5.12, "unit": "µM"},
      {"measurement": "IC50", "setting": "HCT-116 [9]", "value": 3.48, "unit": "µM"},
      {"measurement": "Activity", "setting": "HeLa [10]", "value": 3.86, "unit": "%"},
      {"measurement": "Activity", "setting": "HeLa [11]", "value": 87.47, "unit": "%"},
      {"measurement": "Activity", "setting": "HeLa [12]", "value": 3.62, "unit": "%"},
      {"measurement": "Activity", "setting": "HeLa [13]", "value": 101.34, "unit": "%"},
      {"measurement": "Activity", "setting": "HCT-116 [14]", "value": 78.81, "unit": "%"},
      {"measurement": "Activity", "setting": "HCT-116 [15]", "value": 45.85, "unit": "%"},
      {"measurement": "Activity", "setting": "HCT-116 [16]", "value": 88.58, "unit": "%"},
      {"measurement": "Activity", "setting": "HCT-116 [17]", "value": 21.22, "unit": "%"},
      {"measurement": "Activity", "setting": "HeLa [18]", "value": 1.33, "unit": "%"},
      {"measurement": "Activity", "setting": "HeLa [19]", "value": 0.89, "unit": "%"},
      {"measurement": "Activity", "setting": "HCT-116 [20]", "value": 10.67, "unit": "%"},
      {"measurement": "Activity", "setting": "HCT-116 [21]", "value": 11.33, "unit": "%"},
      {"measurement": "Activity", "setting": "HCT-116 [22]", "value": "Active"},
      {"measurement": "Activity", "setting": "HeLa [23]", "value": 61, "unit": "%"},
      {"measurement": "Activity", "setting": "HeLa [24]", "value": 72.24, "unit": "%"},
      {"measurement": "Activity", "setting": "HCT-116 [25]", "value": 38.62, "unit": "%"},
      {"measurement": "Activity", "setting": "HCT-116 [26]", "value": 40.8, "unit": "%"},
      {"measurement": "Activity", "setting": "HeLa [27]", "value": 25.46, "unit": "%"},
      {"measurement": "Activity", "setting": "HeLa [28]", "value": 17.38, "unit": "%"},
      {"measurement": "Activity", "setting": "HCT-116 [29]", "value": 17.34, "unit": "%"},
      {"measurement": "Activity", "setting": "HCT-116 [30]", "value": 22.16, "unit": "%"},
      {"measurement": "Activity", "setting": "HeLa [31]", "value": 13.54, "unit": "%"},
      {"measurement": "Activity", "setting": "HeLa [32]", "value": 10.39, "unit": "%"}
    ]}
  ]
}
